# Activity calls are given as the source filed them. No cut-off for these calls is given here.
# How the values were obtained:
# [1] = biological target: T1, Muscarinic acetylcholine receptor M2 (Homo sapiens) (UniProt P08172)
# T1 sequence (whole entry): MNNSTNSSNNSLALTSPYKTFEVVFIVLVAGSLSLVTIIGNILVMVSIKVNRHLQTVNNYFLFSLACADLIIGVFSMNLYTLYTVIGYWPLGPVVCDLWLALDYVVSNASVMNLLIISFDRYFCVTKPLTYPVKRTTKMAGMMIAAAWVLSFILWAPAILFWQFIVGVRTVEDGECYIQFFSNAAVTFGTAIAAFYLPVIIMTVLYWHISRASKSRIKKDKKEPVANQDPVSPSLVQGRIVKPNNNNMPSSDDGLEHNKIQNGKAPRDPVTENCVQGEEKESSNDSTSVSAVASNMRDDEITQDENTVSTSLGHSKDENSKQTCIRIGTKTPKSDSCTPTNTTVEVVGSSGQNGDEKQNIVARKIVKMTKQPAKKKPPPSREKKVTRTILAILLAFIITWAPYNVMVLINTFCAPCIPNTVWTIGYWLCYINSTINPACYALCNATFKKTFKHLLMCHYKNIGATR
# [2] = biological target: T1, Muscarinic acetylcholine receptor M2 (Homo sapiens); assay: (§1) Antagonist activity at human muscarinic acetylcholine receptor M2 expressed in HEK293 cells coexpressing HA tagged Galpha-protein qi5 assessed as inhibition of 0.3 uM carbachol-induced IP1 accumulation preincubated for 30 mins followed by carbachol addition measured after 1 hr by HTRF assay; assay type: functional, cell-based
# How it was run: (§2)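 HEK-293 transiently cotransfected with human M2R and Gαqi5-HA. Cells preincubated 30 min with antagonist, then carbachol added (final 0.1, 0.3, 1 or 10 μM), 1 h at 37 °C. IP1 detected by HTRF (620/670 nm emission, 330 nm excitation). At least four independent experiments, each in duplicate.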
# [3] = biological target: T1, Muscarinic acetylcholine receptor M2 (Homo sapiens); assay: Binding affinity to human muscarinic acetylcholine receptor M2 expressed in CHOK9 cells assessed as association rate constant incubated up to 140 mins by liquid scintillation counting assay; assay type: cell-based; settings: tested as the 3H-labelled form
# [4] = biological target: T1, Muscarinic acetylcholine receptor M2 (Homo sapiens); assay: Agonist activity at human muscarinic acetylcholine receptor M2 expressed in HEK293 cells coexpressing HA tagged Galpha-protein qi5 assessed as induction of IP1 accumulation measured after 1 hr by HTRF assay; assay type: functional, cell-based
# How it was run: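 HEK-293 transiently cotransfected with human M2R and Gαqi5-HA, seeded 24 h before assay (10000 cells/well). Compounds in stimulation buffer (1 pM–100 μM final) 1 h at 37 °C; IP1 read by HTRF (620/670 nm, excitation 330 nm) after 60 min with detection reagents at rt. Duplicate, three experiments, carbachol as reference.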
# [5] = biological target: T2, Muscarinic acetylcholine receptor M2 (Homo sapiens, UniProt P08172); assay: as §1, with “Competitive antagonist” for “Antagonist”, “0.1” for “0.3”; assay type: functional, cell-based
# T2 sequence (P08172 whole entry): T1 sequence (whole entry)
# How it was run: as §2
# [6] = biological target: T1, Muscarinic acetylcholine receptor M2 (Homo sapiens); assay: as above; assay type: functional, cell-based
# How it was run: as §2
# [7] = biological target: T2, Muscarinic acetylcholine receptor M2; assay: Displacement of [3H]NMS from human muscarinic acetylcholine receptor M2 expressed in CHOK9 cells after 3 hrs by liquid scintillation counting assay; assay type: cell-based
# [8] = biological target: T2, Muscarinic acetylcholine receptor M2; assay: Displacement of [3H]UR-AP060 from human muscarinic acetylcholine receptor M2 expressed in CHOK9 cell homogenate after 3 hrs by liquid scintillation counting assay
# [9] = biological target: T1, Muscarinic acetylcholine receptor M2 (Homo sapiens); assay: Binding affinity to human muscarinic acetylcholine receptor M2 expressed in CHOK9 cells assessed as dissociation half life after 105 mins by liquid scintillation counting assay; assay type: cell-based; settings: tested as the 3H-labelled form
# [10] = biological target: T2, Muscarinic acetylcholine receptor M2; assay: as §1, with “Competitive antagonist” for “Antagonist”, “1” for “0.3”; assay type: functional, cell-based
# How it was run: as §2
# [11] = biological target: T1, Muscarinic acetylcholine receptor M2 (Homo sapiens); assay: as above; assay type: functional, cell-based
# How it was run: as §2
# [12] = biological target: T1, Muscarinic acetylcholine receptor M2 (Homo sapiens); assay: (§3) Binding affinity to human muscarinic acetylcholine receptor M2 expressed in live adherent CHOK9 cells after 2 hrs by liquid scintillation counting assay; assay type: cell-based; settings: tested as the 3H-labelled form
# How it was run: (§4)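 Live adherent CHO-hM2 cells in L15 medium with 1% BSA, 23 ± 1 °C, 2 h incubation. Competition at 2 nM radioligand; additional 4, 8, 15 and 30 nM in W84 experiments. […] Saturation data fitted one-site; competition by four-parameter logistic fits; at least three experiments in triplicate.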
# [13] = biological target: T1, Muscarinic acetylcholine receptor M2 (Homo sapiens); assay: Binding affinity to human muscarinic acetylcholine receptor M2 expressed in CHOK9 cells assessed as dissociation rate constant after 105 mins by liquid scintillation counting assay; assay type: cell-based; settings: tested as the 3H-labelled form
# [14] = biological target: T1, Muscarinic acetylcholine receptor M2 (Homo sapiens); assay: Binding affinity to human muscarinic acetylcholine receptor M2 expressed in live adherent CHOK9 cells at Kd in presence of 500-fold excess atropine after 2 hrs by liquid scintillation counting assay relative to control; assay type: cell-based; settings: tested as the 3H-labelled form
# How it was run: as §4
# [15] = biological target: T2, Muscarinic acetylcholine receptor M2; assay: Displacement of [3H]UNSW-MK259 from human muscarinic acetylcholine receptor M2 expressed in CHOK9 cells after 3 hrs by liquid scintillation counting assay; assay type: cell-based
# [16] = biological target: T2, Muscarinic acetylcholine receptor M2; assay: as §1, with “Competitive antagonist” for “Antagonist”, “10” for “0.3”; assay type: functional, cell-based
# How it was run: as §2
# [17] = biological target: T1, Muscarinic acetylcholine receptor M2 (Homo sapiens); assay: as above; assay type: functional, cell-based
# How it was run: as §2
# [18] = Chemical stability of the compound in PBS buffer at pH 7.4 after 48 hrs by HPLC analysis; assay type: physicochemical; settings: pH 7.4, 48 h
# How it was run: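 Compound at 100 μM final (from 10 mM stock) in PBS pH 7.4 at 22 ± 1 °C; samples taken at 0, 24 and 48 h, mixed with acetonitrile/1% aq TFA 2:8, analysed by RP-HPLC at 220 nm.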
# [19] = biological target: T2, Muscarinic acetylcholine receptor M2; assay: Binding affinity to human muscarinic acetylcholine receptor M2 expressed in live adherent CHOK9 cells assessed as saturation binding after 2 hrs by liquid scintillation counting assay
# [20] = biological target: T2, Muscarinic acetylcholine receptor M2; assay: as §3; assay type: cell-based
# How it was run: as §4
# [21] = biological target: T2, Muscarinic acetylcholine receptor M2; assay: Ratio of binding affinity to human muscarinic acetylcholine receptor M2 expressed in CHOK9 cells assessed as dissociation rate constant to binding affinity to human muscarinic acetylcholine receptor M2 expressed in CHOK9 cells assessed as association rate constant; assay type: cell-based
# [22] = biological target: T2, Muscarinic acetylcholine receptor M2; assay: Binding affinity to human muscarinic acetylcholine receptor M2 expressed in CHOK9 cell homogenate after 2 hrs by liquid scintillation counting assay; settings: read-out: Kd(app)
# How it was run: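 CHO-hM2 cell homogenates (25–30 μg protein/well) in L15 medium with 1% BSA, 23 ± 1 °C, 2 h with tritiated dimeric radioligand. Competition used 0.5 nM radioligand; additional 0.4, 1, 2 and 4 nM in W84 experiments. […] Four-parameter logistic fits; at least three experiments in triplicate.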
# [23] = biological target: T2, Muscarinic acetylcholine receptor M2; assay: Binding affinity to human muscarinic acetylcholine receptor M2 expressed in CHOK9 cell suspension after 2 hrs by liquid scintillation counting assay; settings: read-out: Kd(app)
# [24] = biological target: T3, Muscarinic acetylcholine receptor M4 (Homo sapiens, UniProt P08173); assay: Binding affinity to human muscarinic acetylcholine receptor M4 expressed in CHOK9 cells after 2 hrs by liquid scintillation counting assay; assay type: cell-based
# T3 sequence (P08173 whole entry): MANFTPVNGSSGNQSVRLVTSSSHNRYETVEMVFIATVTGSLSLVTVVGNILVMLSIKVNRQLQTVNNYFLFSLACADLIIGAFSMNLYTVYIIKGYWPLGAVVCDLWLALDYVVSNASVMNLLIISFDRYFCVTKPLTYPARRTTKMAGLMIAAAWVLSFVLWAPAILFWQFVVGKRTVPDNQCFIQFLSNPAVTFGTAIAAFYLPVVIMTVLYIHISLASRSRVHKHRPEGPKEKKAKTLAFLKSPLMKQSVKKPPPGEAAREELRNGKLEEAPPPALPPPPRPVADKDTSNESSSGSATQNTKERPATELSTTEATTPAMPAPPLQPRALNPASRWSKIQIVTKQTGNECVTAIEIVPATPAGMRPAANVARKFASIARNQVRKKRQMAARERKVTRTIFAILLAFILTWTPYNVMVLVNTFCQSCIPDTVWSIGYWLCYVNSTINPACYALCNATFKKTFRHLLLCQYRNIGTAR
compound,measurement,setting,value
Cc1c(Cl)c(OCC(=O)N2CCN(C)CC2)nc2sc(C(=O)NC3CC3)c(N)c12,pKb,[1],5.77
CCC(=O)NCCNC(=O)CCc1cn(CCCCC2CCN(CC(=O)N3c4ccccc4NC(=O)c4ccccc43)CC2)cn1,inhibition,[2],Dose-dependent effect
same,pKb,[2],7.53
same,K,[3],217000 M⁻¹ s⁻¹
same,Activity,[4],inactive
same,IC50,[5],33.9 nM
same,inhibition,[6],Dose-dependent effect
same,Ki,[7]; read-out: pKi (converted),0.759 nM
same,Ki,[8],10.2 nM
same,T1/2,[9],1.18 h
same,IC50,[10],85.1 nM
same,inhibition,[11],Dose-dependent effect
same,Bmax (disintegrations/minute),[12],780
same,K,[13],0.0091 min⁻¹
same,Activity,[14],< 5%
same,Ki,[15],1.1 nM
same,IC50,[16],355 nM
same,inhibition,[17],Dose-dependent effect
same,Stability,[18],Stable
[3H]CC([3H])C(=O)NCCNC(=O)CCc1cn(CCCCC2CCN(CC(=O)N3c4ccccc4NC(=O)c4ccccc43)CC2)cn1 (stereo not given),Ki,[7]; read-out: Ki,0.76 nM
same,Kd,[19],0.87 nM
same,Kd,[20],0.87 nM
same,Kd,[21],0.7 nM
O=C(O)C(F)(F)F.O=C(O)C(F)(F)F.O=C(O)C(F)(F)F.O=C(O)C(F)(F)F.[3H]CC([3H])C(=O)NCc1cc(C(=O)NCCNC(=O)CCc2cn(CCCCC3CCN(CC(=O)N4c5ccccc5NC(=O)c5ccccc54)CC3)cn2)cc(C(=O)NCCNC(=O)CCc2cn(CCCCC3CCN(CC(=O)N4c5ccccc5NC(=O)c5ccccc54)CC3)cn2)c1 (stereo not given),Ki,[7]; read-out: Ki,0.41 nM
same,Kd,[19],0.31 nM
same,Kd,[22],0.22 to 0.24 nM
same,Kd,[23],0.31 nM
same,Kd,[20],0.91 nM
same,Kd,[24],0.67 nM
same,Kd,[21],0.2 nM

# Reference: ChEMBL document CHEMBL4049434, “Radiolabeled Dibenzodiazepinone-Type Antagonists Give Evidence of Dualsteric Binding at the M2 Muscarinic Acetylcholine Receptor” (J Med Chem, 2017)
